Experimental data taken from ChEMBL document CHEMBL1125291, “New 8-(trifluoromethyl)-substituted quinolones. The benefits of the 8-fluoro group with reduced phototoxic risk” (1992).
In brackets after ≈: the same amount, converted by molar mass.

Legend:
Mus musculus [1] = species: Mus musculus; test: Days of the first positive reaction in […] mice.; type: functional
Summary of the method: (§1)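 Phototoxic skin reaction test in depilated female CD-1 mice. A single oral dose (gavage) or subcutaneous dose was given, followed 1 h later by 3 h of UVA exposure (320–400 nm). The regimen was repeated for up to 4 consecutive days, with initial doses of 30, 100 and 300 mg/kg. PTD50 was derived by the probit method. The first day of positive reaction and the no-effect dose were taken from the raw data.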

[2] = Number of mice which show positive phototoxic reaction in 15 mice; type: functional, Mus musculus; summary of the method: as §1
Escherichia coli [3] = test: In vivo efficacy in mouse protection test in Escherichia coli Vogel administered by subcutaneous injection.; type: functional; details: Escherichia coli, sc; read-out: PD50
Summary of the method: (§2)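 Acute lethal systemic infections in female Charles River CD-1 mice. A single dose was given at challenge, orally by gavage or by subcutaneous injection. PD50 (median protective dose, mg/kg) was determined.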

Escherichia coli [4] = test: In vivo efficacy in mouse protection test in Escherichia coli Vogel dose administered orally by gavage.; type: functional; details: Escherichia coli, po; read-out: PD50; summary of the method: as §2
Escherichia coli [5] = test: Minimum inhibitory concentration (MIC) against gram negative bacteria Escherichia coli H-560.; type: functional; details: Escherichia coli; read-out: MIC
Summary of the method: (§3)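 MICs were determined by standard broth microtitration against 11 Gram-positive and Gram-negative organisms, in µg/mL. Values come from duplicate or triplicate experiments and are accurate to ±50%.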

Escherichia coli [6] = test: Minimum inhibitory concentration (MIC) against gram negative bacteria Escherichia coli Vogel.; type: functional; details: Escherichia coli; read-out: MIC; summary of the method: as §3
Enterobacter cloacae = test: Minimum inhibitory concentration (MIC) against gram negative bacteria Enterobacter cloacae MA-2646.; type: functional
Klebsiella pneumoniae = test: Minimum inhibitory concentration (MIC) against gram negative bacteria Klebsiella pneumoniae MGH-2.; type: functional; details: Klebsiella pneumoniae; read-out: MIC; summary of the method: as §3
Mus musculus [7] = species: Mus musculus; test: Dose required to induce phototoxic reaction in 50% of mice by probit method at different dosage forms.; type: functional
Mus musculus [8] = species: Mus musculus; test: Dose which has no effect to induce phototoxic reaction in 50% of mice by probit method.; type: functional
Mus musculus [9] = test: Maximum tolerance dose was measured for phototoxic skin reaction by po administration; type: functional
[10] = Minimum inhibitory concentration (MIC) against gram negative bacteria Prot. rettgeri M-1771.; type: functional, Providencia rettgeri; details: Providencia rettgeri; read-out: MIC; summary of the method: as §3
Pseudomonas aeruginosa [11] = test: In vivo efficacy (s.c.) against Pseudomonas aeruginosa in mouse protection test; type: functional; details: Pseudomonas aeruginosa, sc; read-out: PD50; summary of the method: as §2
Pseudomonas aeruginosa [12] = test: In vivo efficacy (orally) against Pseudomonas aeruginosa in mouse protection test; type: functional; details: Pseudomonas aeruginosa, po; read-out: PD50; summary of the method: as §2
Pseudomonas aeruginosa [13] = test: Minimum inhibitory concentration (MIC) against gram negative bacteria Pseudomonas aeruginosa UI-18.; type: functional; details: Pseudomonas aeruginosa; read-out: MIC; summary of the method: as §3
Streptococcus pyogenes [14] = test: In vivo efficacy (s.c.) against Streptococcus pyogenes C-203 in mouse protection test; type: functional; details: Streptococcus pyogenes, sc; read-out: PD50; summary of the method: as §2
Streptococcus pyogenes [15] = test: In vivo efficacy (orally) against Streptococcus pyogenes C-203 in mouse protection test; type: functional; details: Streptococcus pyogenes, po; read-out: PD50; summary of the method: as §2
Staphylococcus aureus [16] = test: Minimum inhibitory concentration (MIC) against gram positive bacteria Staphylococcus aureus H-228.; type: functional; details: Staphylococcus aureus; read-out: MIC; summary of the method: as §3
Staphylococcus aureus [17] = test: Minimum inhibitory concentration (MIC) against gram positive bacteria Staphylococcus aureus UC-76.; type: functional; details: Staphylococcus aureus; read-out: MIC; summary of the method: as §3
Enterococcus faecalis = test: Minimum inhibitory concentration (MIC) against gram positive bacteria Streptococcus faecalis MGH-2.; type: functional; details: Enterococcus faecalis; read-out: MIC; summary of the method: as §3
Streptococcus pneumoniae [18] = test: Minimum inhibitory concentration (MIC) against gram positive bacteria Streptococcus pneumoniae SV-1.; type: functional; details: Streptococcus pneumoniae; read-out: MIC; summary of the method: as §3
Streptococcus pyogenes [19] = test: Minimum inhibitory concentration (MIC) against gram positive bacteria Streptococcus pyogenes C-203.; type: functional; details: Streptococcus pyogenes; read-out: MIC; summary of the method: as §3
Streptococcus pneumoniae [20] = test: In vivo efficacy (s.c.) against Streptococcus pneumoniae SV-1 in mouse protection test; type: functional; details: Streptococcus pneumoniae, sc; read-out: PD50; summary of the method: as §2
Streptococcus pneumoniae [21] = test: In vivo efficacy (orally) against Streptococcus pneumoniae SV-1 in mouse protection test; type: functional; details: Streptococcus pneumoniae, po; read-out: PD50; summary of the method: as §2
Mus musculus [22] = species: Mus musculus; test: Number of mice which show positive phototoxic reaction in 5 mice; type: functional
[23] = Days of the first positive reaction in […] mice; type: functional, Mus musculus
Summary of the method: (§4)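 Depilated female CD-1 mice got a single oral (gavage) or subcutaneous dose, then UVA (320–400 nm) exposure for 3 h starting 1 h post-dose. This was repeated for up to 4 consecutive days. Initial doses were 30, 100 and 300 mg/kg. PTD50 was derived by probit. First day of positive reaction and no-effect dose were taken from the raw data.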

Mus musculus [24] = species: Mus musculus; test: Dose required to induce phototoxic reaction in 50% of mice by […] reactions at different dosage forms; type: functional; summary of the method: as §4
Mus musculus [25] = species: Mus musculus; test: Number of mice which show positive phototoxic reaction.; type: functional; summary of the method: as §1

Compound	Day of first positve reaction (Mus musculus [1])	ED50 (Escherichia coli [3])	ED50 (Escherichia coli [4])	MIC (Escherichia coli [5])	MIC (Escherichia coli [6])	MIC (Enterobacter cloacae)	MIC (Klebsiella pneumoniae)	PTD50 (Mus musculus [7])	No effect dose (Mus musculus [8])	MTD (Mus musculus [9])	MIC [10]	ED50 (Pseudomonas aeruginosa [11])	MIC (Pseudomonas aeruginosa [13])	ED50 (Streptococcus pyogenes [14])	ED50 (Streptococcus pyogenes [15])	MIC (Staphylococcus aureus [16])	MIC (Staphylococcus aureus [17])	MIC (Enterococcus faecalis)	MIC (Streptococcus pneumoniae [18])	MIC (Streptococcus pyogenes [19])	further results
NC1CCN(c2c(F)cc3c(=O)c(C(=O)O)cn(C4CC4)c3c2F)C1 (configuration not stated)	3	0.2 mg/kg	0.9 mg/kg	0.003 µg/mL (≈ 0.00859 µM)	0.025 µg/mL (≈ 0.0716 µM)	0.013 µg/mL (≈ 0.0372 µM)	0.025 µg/mL (≈ 0.0716 µM)	4.2 mg/kg	3 mg/kg	6 mg/kg	0.1 µg/mL (≈ 0.286 µM)	3 mg/kg	0.1 µg/mL (≈ 0.286 µM)	2.3 mg/kg	7.5 mg/kg	0.05 µg/mL (≈ 0.143 µM)	0.025 µg/mL (≈ 0.0716 µM)	0.1 µg/mL (≈ 0.286 µM)	0.1 µg/mL (≈ 0.286 µM)	0.05 µg/mL (≈ 0.143 µM)	No. of pos rxns [2]: 15; ED50 (Pseudomonas aeruginosa [12]): 6.5 mg/kg; ED50 (Streptococcus pneumoniae [20]): 5.5 mg/kg; ED50 (Streptococcus pneumoniae [21]): 15 mg/kg
CCNCC1CCN(c2c(F)cc3c(=O)c(C(=O)O)cn(C4CC4)c3c2C(F)(F)F)C1 (configuration not stated)	0	1.7 mg/kg	5.3 mg/kg	0.2 µg/mL (≈ 0.453 µM)	0.4 µg/mL (≈ 0.906 µM)	0.4 µg/mL (≈ 0.906 µM)	0.8 µg/mL (≈ 1.81 µM)	>100 mg/kg	100 mg/kg	100 mg/kg	1.6 µg/mL (≈ 3.62 µM)	46 mg/kg	6.3 µg/mL (≈ 14.3 µM)	1.1 mg/kg	1.6 mg/kg	0.05 µg/mL (≈ 0.113 µM)	0.013 µg/mL (≈ 0.0295 µM)	0.1 µg/mL (≈ 0.227 µM)	0.05 µg/mL (≈ 0.113 µM)	0.05 µg/mL (≈ 0.113 µM)	No. of pos rxns (Mus musculus [22]): 0; ED50 (Pseudomonas aeruginosa [12]): 93 mg/kg; ED50 (Streptococcus pneumoniae [20]): 0.9 mg/kg; ED50 (Streptococcus pneumoniae [21]): 1.4 mg/kg
O=C(O)c1cn(C2CC2)c2c(F)c(N3CCNCC3)c(F)cc2c1=O	–	0.26 mg/kg	0.45 mg/kg	0.013 µg/mL (≈ 0.0372 µM)	0.05 µg/mL (≈ 0.143 µM)	0.025 µg/mL (≈ 0.0716 µM)	0.05 µg/mL (≈ 0.143 µM)	–	100 mg/kg	100 mg/kg	0.1 µg/mL (≈ 0.286 µM)	2.5 mg/kg	0.2 µg/mL (≈ 0.573 µM)	8.9 mg/kg	33 mg/kg	0.4 µg/mL (≈ 1.15 µM)	0.1 µg/mL (≈ 0.286 µM)	0.4 µg/mL (≈ 1.15 µM)	0.8 µg/mL (≈ 2.29 µM)	0.8 µg/mL (≈ 2.29 µM)	Day of first positve reaction [23]: 0; No. of pos rxns (Mus musculus [22]): 0; PTD50 (Mus musculus [24]): 171 mg/kg; ED50 (Pseudomonas aeruginosa [12]): 6.6 mg/kg; ED50 (Streptococcus pneumoniae [20]): 29 mg/kg; ED50 (Streptococcus pneumoniae [21]): 59 mg/kg
NC1CCCN(c2cc3c(cc2F)c(=O)c(C(=O)O)cn3C2CC2)C1 (configuration not stated)	0	1.4 mg/kg	15 mg/kg	0.1 µg/mL (≈ 0.29 µM)	0.1 µg/mL (≈ 0.29 µM)	0.1 µg/mL (≈ 0.29 µM)	0.2 µg/mL (≈ 0.579 µM)	>100 mg/kg	100 mg/kg	100 mg/kg	0.8 µg/mL (≈ 2.32 µM)	–	0.8 µg/mL (≈ 2.32 µM)	8 mg/kg	> 50 mg/kg	0.8 µg/mL (≈ 2.32 µM)	0.05 µg/mL (≈ 0.145 µM)	0.2 µg/mL (≈ 0.579 µM)	0.2 µg/mL (≈ 0.579 µM)	0.1 µg/mL (≈ 0.29 µM)	No. of pos rxns (Mus musculus [25]): 0
NC1CCCN(c2c(F)cc3c(=O)c(C(=O)O)cn(C4CC4)c3c2C(F)(F)F)C1 (configuration not stated)	0	3.2 mg/kg	11.8 mg/kg	0.1 µg/mL (≈ 0.242 µM)	0.1 µg/mL (≈ 0.242 µM)	0.1 µg/mL (≈ 0.242 µM)	0.2 µg/mL (≈ 0.484 µM)	>100 mg/kg	100 mg/kg	100 mg/kg	0.4 µg/mL (≈ 0.968 µM)	–	1.6 µg/mL (≈ 3.87 µM)	12 mg/kg	35 mg/kg	0.2 µg/mL (≈ 0.484 µM)	0.025 µg/mL (≈ 0.0605 µM)	0.2 µg/mL (≈ 0.484 µM)	0.2 µg/mL (≈ 0.484 µM)	0.2 µg/mL (≈ 0.484 µM)	No. of pos rxns (Mus musculus [25]): 0
